Hits are enriched below; roughly 1.8% of the tested compounds scored in any of these assays.
M4 PAM – potentiates acetylcholine response at human M4 receptor | activation, % at 3 µM | P08173 | 360,000 tested, 0.4% active | CHO-K1 hM4/Gqi5, Fluo-8 calcium fluorescence, ACh EC20; 0% = ACh EC20, 100% = maximal ACh;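 active = activation above its plate's cutoff, the mean activation of sample wells plus 3 SD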
Target sequence (P08173 whole entry, looked up): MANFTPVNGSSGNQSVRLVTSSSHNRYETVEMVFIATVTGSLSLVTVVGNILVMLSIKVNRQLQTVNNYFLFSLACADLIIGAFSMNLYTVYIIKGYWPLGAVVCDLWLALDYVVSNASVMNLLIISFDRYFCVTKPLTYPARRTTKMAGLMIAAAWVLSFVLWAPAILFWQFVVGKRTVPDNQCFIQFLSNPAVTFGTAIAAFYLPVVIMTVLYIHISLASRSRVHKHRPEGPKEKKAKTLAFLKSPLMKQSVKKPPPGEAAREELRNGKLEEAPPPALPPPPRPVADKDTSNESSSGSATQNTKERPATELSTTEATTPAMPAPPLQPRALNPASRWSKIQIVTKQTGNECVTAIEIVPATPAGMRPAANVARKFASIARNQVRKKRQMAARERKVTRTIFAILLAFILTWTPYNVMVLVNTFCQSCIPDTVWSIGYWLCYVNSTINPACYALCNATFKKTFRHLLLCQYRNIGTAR
M5 antag – blocks acetylcholine activation of human M5 receptor; P08912; CHO-hM5 cells, Fluo-8 calcium fluorescence, ACh EC80; inhibition, % at 3 µM; 360,000 tested, 0.59% active;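 active = inhibition above a per-plate cutoff, the mean of that plate's test compounds plus 3 SD, cut at about 27% in these data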;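 note: 0% = acetylcholine EC80 with DMSO and 100% = DMSO without agonist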
M5 PAM – potentiates acetylcholine response at human M5 receptor; P08912; CHO-K1 hM5, Fluo-8 calcium, ACh EC20 PAM; 0% = ACh EC20, 100% = ACh EC100; activation, % at 3 µM; 360,000 tested, 0.3% active; AID 624038;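 active = activation above the run cutoff, the mean activation of all test compounds plus 3 SD, cut at about 18% in these data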
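System – CHO-K1 hM5 cells · Compound – 3 µM, single dose · Incubation – compound preincubation 140 s before EC20 acetylcholine addition · Technique – Fluo-8 calcium fluorescence · Measure – Max/basal fluorescence ratio as % of EC20–EC100 ACh window · Benchmarks – low control EC20 acetylcholine (0%), high control EC100 acetylcholine (100%) · Replication – singlicate, one well per test compound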
M4 ag – agonists of human muscarinic M4 receptor (CHRM4). P08173. activation, % at 3 µM. 360,000 tested, 0.14% active. CHO-K1 hM4/Gqi5, Fluo-8 calcium fluorescence; vehicle 0%, full acetylcholine response 100%;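 active = activation above the run mean over all test wells plus 3 SD, cut at about 32% in these data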;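 note: peak over basal fluorescence ratio per well then scaled between controls; 0% = DMSO wells and 100% = acetylcholine at EC100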
CHRM4 antagonist – antagonists of human muscarinic M4 receptor (CHRM4). 360,000 tested, 0.73% active. inhibition, % at 3 µM. CHO-hM4 cells, ACh EC80, Fluo-8 calcium fluorescence;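 active = inhibition above its plate's cutoff, the mean inhibition of sample wells plus 3 SD, cut at about 27% in these data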;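 note: 0% = acetylcholine EC80 with DMSO and 100% = DMSO without agonist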
CHRM5 agonist – CHRM5 agonism in calcium assay | activation, % at 3 µM | CHO-K1 hM5 cells, Fluo-8 calcium fluorescence; 0% DMSO wells, 100% maximal acetylcholine response | AID 624037 | 360,000 tested, 0.19% active | P08912;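 active = activation above the run's mean over test compounds plus 3 SD, cut at about 23% in these data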;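 note: signal is peak over basal fluorescence ratio across the kinetic read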
Starred values were filed as active, the others as inactive.

SMILES	M4 PAM	M5 antag	M5 PAM	M4 ag	CHRM4 antagonist	CHRM5 agonist
COc1ccc(CCNC(=O)c2c(C)nn(-c3ccccc3)c2Cl)cc1OC	-3.1	-4.8	0.9	1.3	2.1	-0.8
COc1cc(-c2coc3c(C(=O)NCc4ccc(OC)c(OC)c4)cccc23)ccc1O	-8.8	15.1	-16.1	22.9	5.5	10.0
CC(C)CN(C(=O)CSc1nc2ccccc2c(=O)n1C)C1CCS(=O)(=O)C1 (centres undefined)	1.5	-2.7	5.3	0.8	2.1	2.9
Cc1ccc(/C=C/C(=O)Nc2ccc(S(=O)(=O)Nc3ncccn3)cc2)cc1	6.2	-14.3	25.8*	2.3	-6.1	5.7
C=C(C)CSc1nnc(-c2ccc(OC)c(OC)c2)n1N	30.5*	4.7	9.7	1.3	-5.0	3.4
Cc1ccccc1NS(=O)(=O)c1cc(OCC(N)=O)c(C)cc1Cl	0.8	2.0	10.6	1.1	0.6	6.8
COc1cccc(NC(=O)c2ccc(N3C(=O)C4CCC(C)CC4C3=O)cc2)c1 (centres undefined)	-3.9	29.2*	-13.2	19.4	-20.5	-0.9
COc1ccccc1CNCCS(=O)(=O)NN1CCOCC1	15.7	3.9	-2.9	0.0	-16.6	-0.3
OCCN1CCN(CC/C=C2/c3ccccc3Sc3ccc(C(F)(F)F)cc32)CC1	-13.4	8.7	-6.2	7.5	4.2	0.8
Cc1ccc(NC(=O)C2=C(c3ccccc3)S(=O)(=O)CCS2(=O)=O)cc1	1.8	9.7	-1.7	4.8	39.4*	-4.6
C(=C\c1ccccc1)/CN1CCN(C(c2nnnn2C2CCCCC2)C2CC2)CC1 (centres undefined)	-3.5	4.9	-13.7	1.0	-4.9	-7.1
COc1ccc(C(c2nnnn2C2CCCCC2)N2CCN(C/C=C/c3ccccc3)CC2)cc1 (centres undefined)	-16.3	58.3*	-22.3	1.3	30.8*	-7.3
Cc1ccc(S(=O)(=O)NC(=O)NCCCCNC(=O)NS(=O)(=O)c2ccc(C)cc2)cc1	9.9	-18.0	20.9*	1.4	7.0	5.5
Cc1csc(SCc2nnc(-c3ccc(Cl)cc3)o2)n1	7.3	-1.1	1.0	-1.3	8.9	-1.3
CC1(C(=O)Nc2ccc(Cl)cc2)Cc2c(-c3ccc4c(c3)OCO4)ccnc2O1 (centres undefined)	0.1	1.4	-4.2	-0.4	-5.9	-1.4
Cc1cccc(NC(=O)CSc2nc3nc(C)cc(C)n3n2)c1	4.0	-8.9	5.3	1.9	4.5	0.5
Cc1csc2c(N3CCN(C(=O)Nc4ccc(OC(F)(F)F)cc4)CC3)ncnc12	-28.0	12.4	-20.6	12.9	-8.6	-1.7
CCCN(CC(=O)Nc1ccccc1C)CC(=O)Nc1ccc(Br)cc1F	-1.8	6.4	-5.3	4.4	-8.2	-2.5
CNc1ccc2c3c(cccc13)C(=O)N(C)C2=O	-22.8	43.1*	-20.4	229.2*	40.1*	124.6*
O=C(c1cccc(Br)c1)N1CCN(c2cnn(-c3ccccc3)c(=O)c2Cl)CC1	34.7*	1.6	5.1	8.7	-13.5	-10.9
Cc1ccc2c(c1)C(=O)N1[C@H]3c4cc(Cl)ccc4OC[C@@H]3[C@H](c3ccccc3)[C@]1(C)C(=O)N2	-5.0	-5.9	-3.3	0.3	3.6	3.6
CCC(Oc1ccccc1)C(=O)NCc1ccc(S(N)(=O)=O)cc1 (centres undefined)	20.4*	-5.0	1.7	1.3	-3.0	-0.9
Cc1cc(C)c(-c2c(O)c3cccc4c3n(c2=O)CCC4)c(C)c1	-3.4	-0.9	-0.8	-0.3	0.2	-5.9
COc1cccc(CNC(=O)CCCn2c(=S)[nH]c3cc4c(cc3c2=O)OCO4)c1	-2.4	-10.5	2.7	0.6	4.6	-2.2
CCOC(=O)c1ccccc1NC(=O)CSc1nnnn1C	18.9*	-7.2	3.5	0.3	-0.1	-0.9
O=C(COC(=O)/C=C/c1cccc(Br)c1)NC1CCCC1	9.4	-17.2	12.0	1.1	-16.8	5.2
CCCCCCCC/C=C\CCCCCCCC(=O)NCCc1ccc(O)c(O)c1	1.4	-2.6	19.1*	0.4	10.5	2.7
